In ChEMBL document CHEMBL2062452, “Identification of Simple Compounds with Microtubule-Binding Activity That Inhibit Cancer Cell Growth with High Potency” (ACS Med Chem Lett, 2011):
Active and inactive are the calls of the source. The rule behind the calls is not given here.

Assays:
Tubulin (Sus scrofa) = Tubulin (Sus scrofa) (UniProt P02554+P02550); assay: Inhibition of pig brain tubulin polymerization at 5 uM measured every min for 60 mins by spectrophotometry
Procedure, shortened: (§1)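 Purified porcine brain tubulin self-polymerized into microtubules in buffer, and polymerization was followed as the rise in light scattering at 340 nm.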

HT-1080 [1] = conditions: Homo sapiens, 100 nM
HT-1080 [2] = assay: Inhibition of microtubule polymerization in human HT1080 cells at 50 nM for 4 hrs by immunocytochemistry analysis; type: cell-based
HT-1080 [3] = assay: Inhibition of microtubule polymerization in human HT1080 cells at 272 nM for 4 hrs by immunocytochemistry analysis; type: cell-based
Procedure, shortened: (§2)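 HT-1080 cells were treated, then immunofluorescence-stained for microtubules and scored for loss of the hairlike network. Colchicine- and vinblastine-treated cells served as controls.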

[4] = Growth inhibition of human BJeLR cells after 24 hrs by alamar blue assay; type: functional, cell-based
HT-1080 [5] = assay: Induction of apoptosis in human HT1080 cells assessed as caspase activation after 24 to 48 hrs; type: functional, cell-based
HT-1080 [6] = assay: Induction of cell death in human HT1080 cells assessed as viability at 0.1 to 10000 nM after 24 hrs in the presence of caspase inhibitor zVAD-fmk; type: functional, cell-based
HT-1080 [7] = assay: Induction of cell death in human HT1080 cells in presence of calcium channel inhibitor Co2+; type: functional, cell-based
HT-1080 [8] = assay: Induction of cell death in human HT1080 cells assessed as viability at 0.1 to 10000 nM after 24 hrs in the presence of caspase inhibitor Boc-D-fmk; type: functional, cell-based
HT-1080 [9] = assay: Growth inhibition of human HT1080 cells after 24 hrs by alamar blue assay; type: functional, cell-based; conditions: HT-1080, 24 h
HT-1080 [10] = assay: Induction of apoptosis in human HT1080 cells assessed as caspase activation at 0.33 to 2729 nM; type: functional, cell-based; conditions: TDE = time-dependent effect
MCF-10A = assay: Growth inhibition of human MCF10A cells after 24 hrs by alamar blue assay; type: functional, cell-based
Sus scrofa = species on record: Sus scrofa; assay: Stabilization of pig brain microtubule at 5 uM measured every min for 60 mins by spectrophotometry; procedure, shortened: as §1
HT-1080 [11] = assay: Induction of apoptosis in human HT1080 cells assessed as caspase activation at 0.33 to 2714 nM; type: functional, cell-based; conditions: TDE = time-dependent effect
HT-1080 [12] = assay: Inhibition of microtubule polymerization in human HT1080 cells at 250 nM for 4 hrs by immunocytochemistry analysis; type: cell-based; procedure, shortened: as §2
HT-1080 [13] = assay: Induction of apoptosis in human HT1080 cells assessed as caspase activation at 0.81 to 6006 nM; type: functional, cell-based; conditions: TDE = time-dependent effect

Tubulin (Sus scrofa), sequence (P02550 whole entry, looked up): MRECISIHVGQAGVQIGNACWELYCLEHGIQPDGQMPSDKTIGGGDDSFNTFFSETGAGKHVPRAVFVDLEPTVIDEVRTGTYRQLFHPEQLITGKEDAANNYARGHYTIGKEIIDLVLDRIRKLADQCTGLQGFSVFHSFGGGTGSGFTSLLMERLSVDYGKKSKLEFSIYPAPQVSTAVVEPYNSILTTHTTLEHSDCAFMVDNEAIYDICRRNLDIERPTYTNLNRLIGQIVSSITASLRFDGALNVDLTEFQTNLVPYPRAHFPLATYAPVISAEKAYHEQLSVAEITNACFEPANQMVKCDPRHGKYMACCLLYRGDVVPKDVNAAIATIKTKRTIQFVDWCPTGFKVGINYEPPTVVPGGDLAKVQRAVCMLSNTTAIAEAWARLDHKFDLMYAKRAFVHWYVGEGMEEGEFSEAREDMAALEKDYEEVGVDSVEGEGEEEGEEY
Tubulin (Sus scrofa), sequence (P02554 whole entry, looked up): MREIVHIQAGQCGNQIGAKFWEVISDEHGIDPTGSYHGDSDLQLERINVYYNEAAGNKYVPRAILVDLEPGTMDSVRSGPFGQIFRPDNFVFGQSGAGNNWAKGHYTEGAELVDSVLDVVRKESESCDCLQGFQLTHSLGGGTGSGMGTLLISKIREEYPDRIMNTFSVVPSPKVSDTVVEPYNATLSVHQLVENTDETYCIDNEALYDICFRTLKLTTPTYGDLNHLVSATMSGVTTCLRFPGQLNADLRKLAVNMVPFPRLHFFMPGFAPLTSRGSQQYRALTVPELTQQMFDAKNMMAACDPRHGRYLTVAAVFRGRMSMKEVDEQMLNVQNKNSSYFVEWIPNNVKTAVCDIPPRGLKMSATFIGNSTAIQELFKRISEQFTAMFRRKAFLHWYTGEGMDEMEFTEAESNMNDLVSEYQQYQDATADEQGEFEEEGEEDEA

SMILES | inhibition (Tubulin (Sus scrofa)) | inhibition (HT-1080 [3]) | EC50 [4] [nM] | Activity (HT-1080 [5]) | Activity (HT-1080 [6]) | Activity (HT-1080 [7]) | Activity (HT-1080 [8]) | EC50 (HT-1080 [9]) [nM] | EC50 (MCF-10A) [nM] | Activity (Sus scrofa) | also measured
CC[C@]1(O)C[C@@H]2CN(CCc3c([nH]c4ccccc34)[C@@](C(=O)OC)(c3cc4c(cc3OC)N(C)[C@H]3[C@@](O)(C(=O)OC)[C@H](OC(C)=O)[C@]5(CC)C=CCN6CC[C@]43[C@@H]65)C2)C1 | Active |  |  |  |  |  |  |  |  |  | inhibition (HT-1080 [1]): Active
COc1cc2c(c(OC)c1OC)-c1ccc(OC)c(=O)cc1[C@@H](NC(C)=O)CC2 |  |  |  |  |  |  |  |  |  |  | inhibition (HT-1080 [2]): Active
CCOc1ccc(C2=Nn3c(nnc3-c3ccccc3OC)SC2)cc1 |  | Active | < 100 | Dose-dependent effect | Active | Active | Active | < 100 | < 100 |  | Activity (HT-1080 [10]): tde
CC(=O)O[C@H]1C(=O)[C@@]2(C)[C@H]([C@H](OC(=O)c3ccccc3)[C@]3(O)C[C@H](OC(=O)[C@H](O)[C@@H](NC(=O)c4ccccc4)c4ccccc4)C(C)=C1C3(C)C)[C@]1(OC(C)=O)CO[C@@H]1C[C@@H]2O |  |  |  |  |  |  |  |  |  | Active | 
O=S(=O)(c1ccc(-c2cnc(C3CC3)o2)cc1)N1CCCc2ccccc21 | Active | Active | < 100 | Dose-dependent effect | Active | Active | Active | < 100 | < 100 |  | Activity (HT-1080 [11]): tde
COc1ccccc1N1CCN(C(=O)c2cc(=O)c3cc(C)cc(C)c3o2)CC1 |  |  | < 100 | Dose-dependent effect | Active | Active | Active | < 100 | < 100 | Active | inhibition (HT-1080 [12]): inactive; Activity (HT-1080 [13]): tde
